Reference: ChEMBL document CHEMBL1123566, “Synthesis and cardiac electrophysiological activity of 2- and 3-[(substituted phenyl)alkyl]quinuclidines. Structure-activity relationships” (1987)
Where “and” joins values, the source holds several entries; their conditions need not be identical. Identical values can stand only once.

Assays:
Canis familiaris [1] = species: Canis familiaris; assay: In vitro electrophysiological evaluation in canine cardiac ventricular muscle reported as maximum % change for conduction time(CT) at 0.1-10 uM concentration range; Minimal (<10% decrease or increase in CT).; assay type: functional, Canis lupus familiaris, Muscle tissue
Method in brief: (§1)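 Canine right ventricle and papillary muscle strips in oxygenated Tyrode's solution, fitted with stimulating and recording electrodes. The extra-stimulus conduction-interval method was adapted for in vitro use. FRP and CT were read from a conduction-interval curve before and after various compound concentrations, and expressed as percent change from control. Compounds were taken from 10 mM deionized-water stock into Tyrode's. Each strip was used once as its own control.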

Canis familiaris [2] = species: Canis familiaris; assay: In vitro electrophysiological evaluation in canine cardiac ventricular muscle reported as % change for the functional refractory period (FRP) at 10 uM at concentration range of 0.1-10 uM; parameters: species or system Canis lupus familiaris, Muscle tissue; method in brief: as §1
Canis familiaris [3] = species: Canis familiaris; assay: In vitro electrophysiological evaluation in canine cardiac ventricular muscle reported as % change for conduction time(CT) at 10 uM at 0.1-10 uM concentration range; Minimal (<10% decrease or increase in CT).; assay type: functional, Canis lupus familiaris, Muscle tissue
Canis familiaris [4] = species: Canis familiaris; assay: In vitro electrophysiological evaluation in canine cardiac ventricular muscle reported as maximum % change for functional refractory period (FRP) at 0.1-10 uM concentration range; concentration at which it occurred is 10 uM; parameters: species or system Canis lupus familiaris, Muscle tissue; method in brief: as §1
Canis familiaris [5] = species: Canis familiaris; assay: In vitro electrophysiological evaluation in canine cardiac Purkinje fibres reported as percent change Vmax at 10 uM at concentration range of 0.1-100 uM; Minimal (<10% decrease or increase in V max).; assay type: functional, organism-based; settings: Canis lupus familiaris, Purkinje fiber
Method in brief: (§2)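 Canine cardiac Purkinje fibres, intracellular microelectrode recording, paced at a basic cycle length of 1 s. APD95 and Vmax read simultaneously. Compound: 10 mM stock in deionized water, diluted into Tyrode's solution, tested over the stated concentration range. Each fibre used once as its own control. Result is % change from control, given at 10 µM or as the maximum with its concentration. M = <10% decrease or an increase in Vmax.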

Canis familiaris [6] = species: Canis familiaris; assay: In vitro electrophysiological evaluation in canine cardiac Purkinje fibres reported as percent change Vmax at 10 uM at concentration range of 1-100 uM; Minimal (<10% decrease or increase in V max).; assay type: functional; settings: Canis lupus familiaris, Purkinje fiber; method in brief: as §2
Canis familiaris [7] = species: Canis familiaris; assay: In vitro electrophysiological evaluation in canine cardiac Purkinje fibres reported as maximum percent change Vmax concentration range of 0.1-100 uM; Minimal (<10% decrease or increase in V max).; assay type: functional; settings: Canis lupus familiaris; Purkinje fiber; method in brief: as §2
Canis familiaris [8] = species: Canis familiaris; assay: In vitro electrophysiological evaluation in canine cardiac Purkinje fibres reported as % change for action potential duration at 10 uM at 1-100 uM concentration range; assay type: functional, Canis lupus familiaris, Purkinje fiber; method in brief: as §2
Canis familiaris [9] = species: Canis familiaris; assay: In vitro electrophysiological evaluation in canine cardiac Purkinje fibres reported as % change for action potential duration at a concentration of 10 uM; assay type: functional, Canis lupus familiaris, Purkinje fiber; method in brief: as §2
Canis familiaris [10] = species: Canis familiaris; assay: (§3) In vitro electrophysiological activity in canine cardiac occurred is 100 uM; assay type: functional, Canis lupus familiaris, Heart
Canis familiaris [11] = species: Canis familiaris; assay: In vitro electrophysiological activity in canine cardiac occurred is 10 uM; assay type: functional, Canis lupus familiaris, Heart
Canis familiaris [12] = species: Canis familiaris; assay: In vitro electrophysiological evaluation in canine cardiac ventricular muscle reported as maximum % change for functional refractory period (FRP) at 0.1-100 uM concentration range; concentration at which it occurred is 100 uM; parameters: species or system Canis lupus familiaris, Muscle tissue; method in brief: as §1
Canis familiaris [13] = species: Canis familiaris; assay: In vitro electrophysiological evaluation in canine cardiac ventricular muscle reported as % change for conduction time(CT) at 10 uM at 0.1-100 uM concentration range; Minimal (<10% decrease or increase in CT).; assay type: functional, Canis lupus familiaris, Muscle tissue
Canis familiaris [14] = species: Canis familiaris; assay: In vitro electrophysiological evaluation in canine cardiac ventricular muscle reported as maximum % change for conduction time(CT) at 0.1-100 uM concentration range; Minimal (<10% decrease or increase in CT).; assay type: functional, Canis lupus familiaris, Muscle tissue; method in brief: as §1
Canis familiaris [15] = species: Canis familiaris; assay: In vitro electrophysiological evaluation in canine cardiac Purkinje fibres reported as maximum percent change Vmax concentration range of 1-100 uM; Minimal (<10% decrease or increase in V max).; assay type: functional; settings: Canis lupus familiaris; Purkinje fiber; method in brief: as §2
Canis familiaris [16] = species: Canis familiaris; assay: In vitro electrophysiological evaluation in canine cardiac occurred is 100 uM; assay type: functional; settings: Canis lupus familiaris; Heart
Canis familiaris [17] = species: Canis familiaris; assay: as §3; assay type: functional, Canis lupus familiaris, Heart; remark: listed apart in the source

Row | SMILES | CT (Canis familiaris [1]) [%] | FRP (Canis familiaris [2]) [%] | CT (Canis familiaris [3]) [%] | FRP (Canis familiaris [4]) [%] | Vmax (Canis familiaris [5]) [%] | Vmax (Canis familiaris [6]) [%] | Vmax (Canis familiaris [7]) [%] | APD95 (Canis familiaris [8]) [%] | APD95 (Canis familiaris [9]) [%] | APD95 (Canis familiaris [10]) [%] | APD95 (Canis familiaris [11]) [%] | FRP (Canis familiaris [12]) | CT (Canis familiaris [13]) [%] | CT (Canis familiaris [14]) [%] | Vmax (Canis familiaris [15]) [%] | Vmax (Canis familiaris [16]) [%] | APD95 (Canis familiaris [17]) [%]
1 | CC(=O)C(CC1C(=O)C2CCN1CC2)C(=O)c1ccccc1.Cl (stereo unspecified) | <10 | 14 | <10 | 20 | < 10 | < 10 | < 10 | -5 | -6 | -19 | -6 | – | – | – | – | – | –
2 | CS(=O)(=O)Nc1cc(C(=O)CCC2C(=O)C3CCN2CC3)ccc1Cl.Cl (stereo unspecified) | – | – | – | – | < 10 | – | – | -3 | -4 | 17 | – | 21% and 32% and 15% | <10 | <10 | < 10 | -28 | 21
